In brackets after ≈: the same amount, converted by molar mass. Activity calls are given as the source filed them. The calls are words filed in the database; no cut-off is given here.
What was measured:
HUVEC [1] = assay: Cytotoxicity against human HUVEC cells assessed as reduction in erastin-induced cell survival at 10 uM measured for 24 hrs by SRB assay; format: toxicity, cell-based
How it was run: (§1)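 HUVECs (gelatin-coated dishes, M199 with 20% bovine serum and FGF2, 37 °C, 5% CO2) seeded in 96-well plates and incubated overnight. Treated 24 h with 10 μM erastin alone or with compound (10 μM, or a range of concentrations). Cells fixed with TCA, stained with 0.4% SRB in 1% acetic acid, dissolved in 10 mM Tris pH 10.5, A540 read. Survival computed relative to blank and untreated control. At least three separate experiments.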

HUVEC [2] = assay: Cytotoxicity against human HUVEC cells assessed as high glucose-induced cell survival at 10 uM measured for 24 hrs by SRB assay; format: toxicity, cell-based
How it was run: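 HUVECs in M199 with 20% bovine serum and FGF2, plated in 96-well plates, incubated overnight. Exposed to 30 mM high glucose alone or with 10 μM compound for 24 h. Viability by SRB (TCA fixation, 0.4% SRB stain, Tris pH 10.5 solubilisation, A540). Survival expressed relative to blank and untreated control. n = 3.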

[3] = Antioxidant activity assessed as DPPH radical scavenging activity incubated for 30 mins; format: functional
How it was run: (§2)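 DPPH at 100 μM in ethanol (180 μL) mixed with compound in DMSO (20 μL), giving 50 μM final compound. Kept 30 min in the dark at room temperature, then A517 read to obtain DPPH clearance. For IC50, a concentration gradient of compound was tested and the curve fitted.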

[4] = Antioxidant activity assessed as DPPH radical scavenging activity at 50 uM incubated for 30 mins relative to control; format: functional; how it was run: as §2
[5] = Kinetic solubility of compound in PBS buffer at pH7.4 incubated for; format: physicochemical; settings: pH 7.4, read-out: Kinetic_solubility
How it was run: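 DMSO stocks ([…]) were diluted 4 μL into 196 μL of 10 mM PBS pH 7.4, giving final concentrations of 3.13–200 μM. Plate shaken for 10 s and incubated 2 h at 37 °C. Solubility taken as the highest concentration with no measurable turbidity.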

HUVEC [6] = assay: Anti-ferroptotic activity against Erastin-induced ferroptosis in human HUVEC cells assessed as cell viability incubated for 24 hrs by SRB assay; format: functional, cell-based; how it was run: as §1
[7] = Microsomal stability in mouse liver microsome assessed as parent compound remaining measured after 60 mins in absence of NADPH by LC-MS/MS analysis; format: ADME; settings: liver microsomes, read-out: Stability
How it was run: (§3)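 Compound at 1 μM final was incubated at 37 °C with liver microsomes (human, rat or mouse) in pH 7.4 buffer, with and without NADPH. Verapamil served as reference. Samples taken at 0–60 min and quenched in acetonitrile with tolbutamide internal standard. Analysed by LC-MS/MS on a C18 column with a water/acetonitrile 0.1% TFA gradient. Parent remaining reported at 60 min; T1/2 also derived.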

[8] = Microsomal stability in human liver microsome assessed as parent compound remaining measured after 60 mins in presence of NADPH by LC-MS/MS analysis; format: ADME; settings: liver microsomes, read-out: Stability; how it was run: as §3
[9] = Microsomal stability in human liver microsome assessed as parent compound remaining measured after 60 mins in absence of NADPH by LC-MS/MS analysis; format: ADME; settings: liver microsomes, read-out: Stability; how it was run: as §3
[10] = Microsomal stability in mouse liver microsome assessed as parent compound remaining measured after 60 mins in presence of NADPH by LC-MS/MS analysis; format: ADME; settings: liver microsomes, read-out: Stability; how it was run: as §3
[11] = Microsomal stability in rat liver microsome assessed as half life measured upto 60 mins by LC-MS/MS analysis; format: ADME; settings: liver microsomes
[12] = Microsomal stability in mouse liver microsome assessed as half life measured upto 60 mins by LC-MS/MS analysis; format: ADME; settings: liver microsomes
[13] = Microsomal stability in human liver microsome assessed as half life measured upto 60 mins by LC-MS/MS analysis; format: ADME; settings: liver microsomes
[14] = Microsomal stability in rat liver microsome assessed as parent compound remaining measured after 60 mins in absence of NADPH by LC-MS/MS analysis; format: ADME; settings: liver microsomes, read-out: Stability; how it was run: as §3
[15] = Microsomal stability in rat liver microsome assessed as parent compound remaining measured after 60 mins in presence of NADPH by LC-MS/MS analysis; format: ADME; settings: liver microsomes, read-out: Stability; how it was run: as §3
HUVEC [16] = assay: Cytotoxicity against human HUVEC cells assessed as reduction in cell viability at 10 uM measured for 24 hrs by SRB assay; format: toxicity, cell-based
How it was run: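 HUVECs were grown on gelatin-coated dishes in M199 with 20% bovine serum and 10 IU/mL FGF2 at 37 °C, 5% CO2. Cells were seeded in 96-well plates, incubated overnight, then exposed to compound for 24 h. They were TCA-fixed, stained for 10 min with 0.4% SRB in 1% acetic acid, and dissolved in 10 mM Tris (pH 10.5). A540 survival was calculated relative to blank and control, from at least three experiments.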

HUVEC [17] = assay: Anti-ferroptotic activity against human HUVEC cells assessed as decrease in LPO level at 10 uM incubated for 24 hrs; format: functional, cell-based
How it was run: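 HUVECs given 30 mM high glucose plus 10 μM compound for 24 h. Cells collected, extracted and sonicated on ice (3 s on, 7 s off, 3 min total), then spun 8000 × g for 10 min at 4 °C. LPO measured in the supernatant with a kit. Values relative to untreated cells set to 1; n = 3.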

HUVEC [18] = assay: Upregulation of GPX4 expression in high glucose-induced human HUVEC cells at 10 uM incubated for 24 hrs by Western blot analysis; format: functional, cell-based
How it was run: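 HUVECs exposed 24 h to 30 mM high glucose and 10 μM compound, then lysed in RIPA. Protein by BCA; 15 μg per lane run on 12% SDS-PAGE and blotted to PVDF. Probed with anti-GPX4 (1:1000) and anti-β-actin (1:5000) overnight at 4 °C, detected by ECL, and quantified by densitometry. Untreated cells normalized to 1; n = 3.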

HUVEC [19] = assay: Anti-ferroptotic activity against human HUVEC cells assessed as decrease in intracellular ferrous ion level at 10 uM incubated for 24 hrs by ferroOrange probe based analysis; format: functional, cell-based
How it was run: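 After 24 h with 30 mM high glucose and 10 μM compound, HUVECs were washed three times in serum-free medium. Loaded with 1 μM FerroOrange for 30 min at 37 °C, 5% CO2, then imaged by fluorescence microscopy. Ferrous ion signal quantified relative to untreated control set to 1; n = 3.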

HUVEC [20] = assay: Induction of mitochondrial damage in high glucose-induced human HUVEC cells assessed as increase in monomer formation at 10 uM incubated for 24 hrs by JC-1 staining based flow cytometry analysis; format: functional, cell-based
HUVEC [21] = assay: Anti-ferroptotic activity against human HUVEC cells assessed as decrease in MDA level at 10 uM incubated for 24 hrs; format: functional, cell-based
How it was run: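 Cells were HUVECs under 30 mM high glucose with 10 μM compound, 24 h. Lysed in Western/IP lysis buffer and spun 10 000 × g for 10 min. MDA measured by kit in the supernatant and normalized to mg protein. Expressed relative to untreated control set to 1; n = 3.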

HUVEC [22] = assay: Inhibition of ROS accumulation in high glucose-induced human HUVEC cells at 10 uM incubated for 24 hrs by DCF-DA staining based fluorescence microscopic analysis

IC50 [3] [µM] | solubility kinetic [5] [µM] | SMILES | Activity (HUVEC [1]) | Activity (HUVEC [2]) | Activity [4] [%] | EC50 (HUVEC [6]) [nM] | also measured
 |  | O=C(N/N=C/c1ccccc1OCc1ccccc1)c1ccc(NC2CCCCC2)c(NCc2ccccc2)c1 | Toxic |  |  |  | 
 |  | O=C(N/N=C/c1ccc(F)c([N+](=O)[O-])c1)c1ccc(NC2CCCCC2)c(NCc2ccccc2)c1 | Toxic |  |  |  | 
 |  | CN(C)c1ccc(/C=N/NC(=O)c2ccc(NC3CCCCC3)c(NCc3ccccc3)c2)cc1 | Non-Toxic |  |  |  | 
 |  | O=C(N/N=C/c1cccc(O)c1O)c1ccc(NC2CCCCC2)c(NCc2ccccc2)c1 | Toxic |  |  |  | 
54.5 | 25 (≈ 11.4 µg/mL) | COc1ccccc1/C=N/NC(=O)c1ccc(NC2CCCCC2)c(NCc2ccccc2)c1 | Non-Toxic | Non-Toxic | 57.4 | 650 | 
45.9 | 20 (≈ 9.43 µg/mL) | O=C(N/N=C/c1cccc([N+](=O)[O-])c1)c1ccc(NC2CCCCC2)c(NCc2ccccc2)c1 | Non-Toxic | Non-Toxic | 53.3 | 690 | 
38.6 | 22.2 (≈ 10 µg/mL) | N#Cc1cccc(/C=N/NC(=O)c2ccc(NC3CCCCC3)c(NCc3ccccc3)c2)c1 | Non-Toxic | Non-Toxic | 59.6 | 610 | 
 |  | O=C(N/N=C/c1ccccc1)c1ccc(NC2CCCCC2)c(NCc2ccccc2)c1 | Non-Toxic |  |  |  | 
 |  | O=C(N/N=C/c1ccc(F)c(Br)c1)c1ccc(NC2CCCCC2)c(NCc2ccccc2)c1 | Non-Toxic |  |  |  | 
46.8 | 28.6 (≈ 13.2 µg/mL) | O=C(N/N=C/c1ccc(Cl)cc1)c1ccc(NC2CCCCC2)c(NCc2ccccc2)c1 | Non-Toxic | Non-Toxic | 53.4 | 730 | 
54.3 | > 200 | CCOC(=O)c1ccc(NC2CCCCC2)c(N)c1 |  | Non-Toxic | 52.5 | 600 | remaining at 1 h [7]: 5%; remaining at 1 h [8]: 7.6%; remaining at 1 h [9]: 6%; remaining at 1 h [10]: 6.6%; half-life [11]: 18.4 min; half-life [12]: 2.7 min; half-life [13]: 16.8 min; remaining at 1 h [14]: 4%; remaining at 1 h [15]: 6.1%
 |  | O=C(N/N=C/c1ccc([N+](=O)[O-])cc1)c1ccc(NC2CCCCC2)c(NCc2ccccc2)c1 | Non-Toxic |  |  |  | 
 |  | O=C(N/N=C/c1ccc(N2CCCC2)cc1)c1ccc(NC2CCCCC2)c(NCc2ccccc2)c1 | Non-Toxic |  |  |  | 
59.2 | 20 (≈ 10.7 µg/mL) | O=C(N/N=C/c1cccc(OCc2ccccc2)c1)c1ccc(NC2CCCCC2)c(NCc2ccccc2)c1 | Non-Toxic | Non-Toxic | 52.2 | 680 | 
56.8 | 28.6 (≈ 12.7 µg/mL) | O=C(N/N=C/c1ccc(O)cc1)c1ccc(NC2CCCCC2)c(NCc2ccccc2)c1 | Non-Toxic | Non-Toxic | 53.3 | 790 | 
 |  | COc1ccc(/C=N/NC(=O)c2ccc(NC3CCCCC3)c(NCc3ccccc3)c2)c(O)c1 | Non-Toxic |  |  |  | 
 |  | O=C(N/N=C/c1ccc(Cl)c(Cl)c1)c1ccc(NC2CCCCC2)c(NCc2ccccc2)c1 | Non-Toxic |  |  |  | 
 |  | N#Cc1ccc(/C=N/NC(=O)c2ccc(NC3CCCCC3)c(NCc3ccccc3)c2)cc1 | Toxic |  |  |  | 
 |  | CCOc1ccccc1-n1c(C(C)N2CCN(C(=O)COc3ccc(Cl)cc3)CC2)nc2ccccc2c1=O (stereo not drawn) [ERASTIN] |  |  |  |  | Activity (HUVEC [16]): 75%
38.1 | 20 (≈ 10.7 µg/mL) | O=C(N/N=C/c1ccc(OCc2ccccc2)cc1)c1ccc(NC2CCCCC2)c(NCc2ccccc2)c1 | Non-Toxic | Non-Toxic | 65.9 | 500 | remaining at 1 h [7]: 38%; Activity (HUVEC [17]): Active; Activity (HUVEC [18]): Active; remaining at 1 h [8]: 0.6%; Activity (HUVEC [19]): Active; remaining at 1 h [9]: 105%; Activity (HUVEC [20]): Active; remaining at 1 h [10]: 1%; half-life [11]: 9.1 min; Activity (HUVEC [21]): Active; Activity (HUVEC [22]): Active; half-life [12]: 9 min; half-life [13]: 4.9 min; remaining at 1 h [14]: 110%; remaining at 1 h [15]: 1%
 |  | O=C(N/N=C/c1ccc(Br)cc1)c1ccc(NC2CCCCC2)c(NCc2ccccc2)c1 | Non-Toxic |  |  |  | 
 |  | COc1cc(/C=N/NC(=O)c2ccc(NC3CCCCC3)c(NCc3ccccc3)c2)cc(OC)c1 | Non-Toxic |  |  |  | 
46.8 | 6.2 (≈ 2.19 µg/mL) | CCOC(=O)c1ccc(NC2CCCCC2)c(NCc2ccccc2)c1 |  |  | 56.4 |  | 

— ChEMBL document CHEMBL5385970, “Design, synthesis, and evaluation of novel ferrostatin derivatives for the prevention of HG-induced VEC ferroptosis” (RSC Med Chem, 2024)
